Laboratory results taken from ChEMBL document CHEMBL4325878, “SAR of a new antischistosomal urea carboxylic acid” (Bioorg Med Chem Lett, 2018).
≈ marks a conversion by molar mass, not a printed value. Calls of active or inactive are those of the source. The rule behind the calls is not given here.

Experiments:
[1] = Intrinsic clearance in mouse liver microsomes assessed per mg protein after 60 mins in presence of NADPH; type: ADME, Microsome; conditions: 1 h
In short: (§1)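 In vitro intrinsic clearance determined in human and in mouse liver microsomes. Control incubations run without NADPH co-factor; parameters were not derived where compound was lost in those co-factor-free controls.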

Schistosoma mansoni [2] = assay: Antischistosomal activity against newly transformed Schistosoma mansoni cercariae at 10 uM after 72 hrs by microscopic analysis; type: functional, organism-based
In short: (§2)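 Newly transformed schistosomula and cultured adult S. mansoni were exposed in vitro to compound at 10 μM.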

[3] = Intrinsic clearance in human liver microsomes assessed per mg protein after 60 mins in presence of NADPH; type: ADME, Microsome; conditions: 1 h; in short: as §1
L6 = assay: Cytotoxicity against rat L6 cells up to 200 uM; type: cell-based
In short: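 Growth inhibition of rat L6 myoblasts was used as the host-cell cytotoxicity measure, testing compound at concentrations up to 200 μM.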

[4] = Kinetic solubility of compound in 0.01 M HCL at 10 mg/ml at pH 2 by nephelometry; type: physicochemical; conditions: read-out: Kinetic_solubility
In short: (§3)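 DMSO solutions of compound spiked into pH 6.5 phosphate buffer or 0.01 M HCl (approx. pH 2.0); nephelometry read-out, reported as a solubility concentration range.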

Schistosoma mansoni [5] = assay: Antischistosomal activity against adult stage of Schistosoma mansoni cercariae at 10 uM after 72 hrs by microscopic analysis; type: functional, organism-based; in short: as §2
Schistosoma mansoni [6] = assay: Antischistosomal activity against Schistosoma mansoni cercariae infected in NMRI mouse assessed as worm burden reduction at 100 mg/kg, po administered as single dose on day 49 of post infection and measured on day 21 of post treatment relative to control; type: functional; design: scale not given: the % may be the effect or the level left
In short: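 Single 100 mg/kg oral dose given to S. mansoni-infected mice; in vivo activity read as worm burden reduction versus an untreated control group, with statistical comparison to control.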

[7] = Kinetic solubility of compound in pH 6.5 phosphate buffer at 10 mg/ml by nephelometry; type: physicochemical; conditions: read-out: Kinetic_solubility; in short: as §3
Schistosoma mansoni [8] = assay: Antischistosomal activity against adult stage of Schistosoma mansoni infected in NMRI nude mouse administered as single oral dose on day 49 of post infection; type: functional; conditions: 1176 h
Schistosoma mansoni [9] = assay: Antischistosomal activity against adult stage of Schistosoma mansoni cercariae after 72 hrs by microscopic analysis; type: functional

Compound | microsomal intrinsic clearance [1] [µL/min] | microsomal intrinsic clearance [3] [µL/min] | solubility kinetic [4] [µg/mL] | solubility kinetic [7] [µg/mL] | Activity (Schistosoma mansoni [2]) | Activity (L6) | Activity (Schistosoma mansoni [5]) | Activity (Schistosoma mansoni [6]) [%] | ED50 (Schistosoma mansoni [8]) [mg/kg] | LC50 (Schistosoma mansoni [9]) [nM]
CC(C)(C(=O)O)n1c(=O)[nH]c2cc(C(F)(F)F)c(F)cc21 | < 7 | < 7 | 50 to 100 (≈ 163 to 327 µM) | > 100 | inactive | Non-Toxic | inactive | 0 | – | –
CC1(C)NC(=O)N(c2ccc(F)c(C(F)(F)F)c2)C1=O | – | – | – | – | – | – | – | – | 172 | –
CC(C)(NC(=O)Nc1ccc(F)c(C(F)(F)F)c1)C(=O)O | < 7 | < 7 | 25 to 50 (≈ 81.1 to 162 µM) | > 100 | inactive | – | inactive | – | – | –
O=C(C1CCCCC1)N1CC(=O)N2CCc3ccccc3C2C1 (stereo not given) [PRAZIQUANTEL] | – | – | – | – | – | – | – | 15 | – | 77
O=C(O)CNC(=O)Nc1ccc(F)c(C(F)(F)F)c1 | < 7 | < 7 | > 100 | > 100 | inactive | Non-Toxic | inactive | 49 | – | –
CCOC(=O)C(C)(C)NC(=O)Nc1ccc(F)c(C(F)(F)F)c1 | – | – | 3.1 to 6.3 (≈ 9.22 to 18.7 µM) | 3.1 to 6.3 (≈ 9.22 to 18.7 µM) | inactive | Non-Toxic | inactive | 70 | – | –

Continued, in another order:

microsomal intrinsic clearance [1] [µL/min] | microsomal intrinsic clearance [3] [µL/min] | solubility kinetic [4] [µg/mL] | solubility kinetic [7] [µg/mL] | Compound | Activity (Schistosoma mansoni [2]) | Activity (L6) | Activity (Schistosoma mansoni [5]) | Activity (Schistosoma mansoni [6]) [%] | ED50 (Schistosoma mansoni [8]) [mg/kg] | LC50 (Schistosoma mansoni [9]) [nM]
< 7 | < 7 | > 100 | > 100 | CC(C)(C(=O)O)N1CCCN(c2ccc(F)c(C(F)(F)F)c2)C1=O | inactive | Non-Toxic | inactive | 14 | – | –
18 | 19 | 50 to 100 (≈ 163 to 325 µM) | 50 to 100 (≈ 163 to 325 µM) | CC(C)(NC(=O)Nc1ccc(F)c(C(F)(F)F)c1)C(N)=O | inactive | Non-Toxic | inactive | 38 | – | –
< 7 | < 7 | 25 to 50 (≈ 81.4 to 163 µM) | 25 to 50 (≈ 81.4 to 163 µM) | CC(C)(CC(=O)Nc1ccc(F)c(C(F)(F)F)c1)C(=O)O | inactive | Non-Toxic | inactive | 42 | – | –
< 7 | < 7 | 50 to 100 (≈ 163 to 325 µM) | 25 to 50 (≈ 81.4 to 163 µM) | CC(C)(NC(=O)Cc1ccc(F)c(C(F)(F)F)c1)C(=O)O | inactive | Non-Toxic | inactive | 0 | – | –
< 7 | 7 | 50 to 100 (≈ 156 to 312 µM) | > 100 | O=C(Nc1ccc(F)c(C(F)(F)F)c1)NC1(C(=O)O)CCC1 | inactive | Non-Toxic | inactive | 21 | – | –
< 7 | < 7 | 50 to 100 (≈ 156 to 312 µM) | > 100 | CC(C)(C(=O)O)N1Cc2cc(F)c(C(F)(F)F)cc2NC1=O | inactive | Non-Toxic | inactive | 0 | – | –
< 7 | < 7 | > 100 | > 100 | O=C(Nc1ccc(F)c(C(F)(F)F)c1)NC1(C(=O)O)CC1 | inactive | Non-Toxic | inactive | 4 | – | –
< 7 | < 7 | > 100 | 50 to 100 (≈ 225 to 450 µM) | CC(C)(NC(=O)Nc1ccccc1)C(=O)O | inactive | Non-Toxic | inactive | 20 | – | –
